The source of these data is the EternaBench riboswitch data.

The series deals with MS2 coat protein. In words: apparent Kd, MS2 coat protein; higher = weaker binding; RNA-MaP array; FMN 200 µM where present. Summed up:
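Stalled E. coli RNA polymerase produced the designs on Illumina sequencing-chip clusters. SNAP-549-labelled MS2 coat protein was added from 0.7 or 1.5 nM, doubling to 3 µM, without and then with constant ligand, in 100 mM Tris-HCl pH 7.5, 80 mM KCl, 4 mM MgCl2, BSA, DTT, yeast tRNA and Tween-20. The apparent Kd is the median of filtered per-cluster fits of green signal normalised to red-channel RNA signal and control-cluster median Fmax.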

Setting [1] is: designed as: OFF switch for flavin mononucleotide, no ligand.
Where [2] appears, read: ligand present: flavin mononucleotide, designed as: OFF switch for flavin mononucleotide.
Where [3] appears, read: designed as: ON switch for flavin mononucleotide, no ligand.
Where [4] appears, read: ligand present: flavin mononucleotide, designed as: ON switch for flavin mononucleotide.

As to “AAGACAAAUGUAGGAUAUGCGUGGCGAAGCUAUGCAGAAGGACAUGAGGAUCACCCAUGUCUUAGCGUCUGCGUACAGAUGCUA”, the “apparent Kd” value under setting [1] stood at 16.7 nM and the “apparent Kd” value under setting [2] was determined as 20.9 nM.
Take “CAGUGCUGUUGAGAGGAUAUGCGGCGACGGACAUGAGGAUCACCCAUGUUAGCGACAGCGUUGCGGCAGAAGGCUCUGCCCGCUA”: the “apparent Kd” value by setting is: under setting [3], 52.3 nM; under setting [4], 23.1 nM.
Regarding “CGACACAUGAGGGUCUCCCAUGACAUGAGGAUCACCCAUGUGCAGGAUAUACGUGUGAUGGUAUAGUAGAAGGGCACUCUAUGU”, the “apparent Kd” value turned out to be 41.6 nM under setting [1] and 58 nM under setting [2].
As for “UUAAUAGUAGGAUAUACAUGAGGAUCACCCAUGUAGCAACUACAUUAAGGAACCUGAUGUAGAAGGACUCCCAG”, the “apparent Kd” value under setting [1] amounted to 13.3 nM and the “apparent Kd” value under setting [2] worked out at 15.2 nM.
For “CAUGUCCUCGCAGGAUAUGCUGGACUUUGUCCAGCAGAAGGGUGAUAACAUGAGGAUCACCCAUGUGGACAUGAUAUAUUUAAU”, the “apparent Kd” value reads like this: under setting [3], 28.1 nM; under setting [4], 1720 nM.
As to “GGUACUCAAAGAGUACCAAUACGAACAUGAGGAUCACCCAUGUAGGAUAUGCUACUCGAAGAGUAGCAGAAGGACAUGUGCCUA”, the “apparent Kd” value reads like this: under setting [1], 16.9 nM; under setting [2], 113 nM.
On to “AGGAAGUGAGGAUAUGCAGUGGCCUGUAGACGCAAGCACUUGUAGAAGGCACAUGAGGAUCACCCAUGUUUAAA”, for which the “apparent Kd” value under setting [1] came out at 35.8 nM and the “apparent Kd” value under setting [2] worked out at 34.2 nM.
On the same counts, the results for “CGCAAGUCAGGAUAUUCGACUGGUCCAUCUGUGGAUCAGUAGGAGAAGGGACAUGAGGAUCACCCAUGUUUGUU” are 30.7 nM and 46.9 nM.
For “CCGAUGUAAGGAUAUCGUGCAAGUUUCAAAAGAGGCUUGUGCGAGAAGGUACAUGAGGAUCACCCAUGUAGGUU” the same measures were 95.4 nM and 345 nM.
On the same counts, the results for “AUUUGACACGUAGGAUAUCGCUCUAAUUUAACACGAGAAGGACGUACAUGAGGAUCACCCAUGUUAAAUGGUGUAGUUUAUUUG” are 82.1 nM and 164 nM.
In the case of “CUUGUGUUAGGAUAUGCGUUUCCGGUGCGUCACUGGAUCUGGCAGAAGGGACAUGAGGAUCACCCAUGUUUGGC”, the “apparent Kd” value turned out to be 38.7 nM under setting [1] and 31 nM under setting [2].
On to “GGAUAGGACAGAGGAUAUACGUGCUAGAGAUACAAGCAAAAUUUCCUCACAUGAGGAUCACCCAUGUAGAAGGCUGUCCUAUCG”, for which the “apparent Kd” value was 43.7 nM under setting [1] and 432 nM under setting [2].
For “UCUACAUAAAUUCAUCAAUACAGAAAGGAUAUGAAAUACAUGAGGAUCACCCAUGUUCAUGGGAAUUAGAAGGUUCAAUUAGCU” the same measures were 220 nM and 137 nM.
As for “UUCAAGUUGCGAGGAUAUCGUGUUAACAUGAGGAUCACCCAUGUAAAGGUUUAUUAAUUAAUCUUCGAGAAGGCGCUUAAUGUA”, the “apparent Kd” value reads like this: under setting [3], 29.3 nM; under setting [4], 19.5 nM.
Regarding “AAUUGACACGUAGGAUAUCGCUUUAAUUUAACACGAGAAGGACGUACAUGAGGAUCACCCAUGUUAAAUGGUGUAGAUUAAUUG”, the “apparent Kd” value under setting [1] stood at 167 nM and the “apparent Kd” value under setting [2] is 382 nM.
On the same counts, the results for “UUGUUAGGGAGAGGAUAUUGACAUGAGGAUCACCCAUGUACUUGGGAGUGUUUACUGAAUUCUCACGAGAAGGCUUACAAAUUU” are 175 nM and 147 nM.
On the same counts, the results for “CUUUUGUGAGGAUAUUCGUAGUAGGGUCAUGGCACUAUUAUGGAGAAGGCACAUGAGGAUCACCCAUGUACCUU” are 16.6 nM and 29.3 nM.
As to “GGUCGUCACAUAUACAUGAGGAUCACCCAUGUGAAAACACAUGAGGAUAUGGAUCCUAAUUGGAUCCAGAAGGCAUGGACGACC”, the “apparent Kd” value runs as follows: under setting [3], 42.1 nM; under setting [4], 7.63 nM.
For the sequence “UACAGCGUAGAUAAUUAUGUUACAUGAGGAUCACCCAUGUCAUAGGAUAUGCAGUGGAAUACACUGCAGAAGGAUGCAUCGCUG”, the “apparent Kd” value under setting [1] came to 14.7 nM and the “apparent Kd” value under setting [2] is 18.5 nM.
“UACAUCUCGUAAGGAUAUACACGAGAUUCAAGUGUAGAAGGUACUAACAUGAGGAUCACCCAUGUAUACAUGGAUAAUAGAUAU”: the “apparent Kd” value is, setting by setting: under setting [3], 91.6 nM; under setting [4], 59.7 nM.
Turning to “CAUAAGUCAGAGAAGGCGUACAUGCCCAGACUGUGACGGAUGACGACAUGAGGAUCACCCAUGUACGAGGAUAUCUGAGCAAUC”, the “apparent Kd” value runs as follows: under setting [1], 22.9 nM; under setting [2], 168 nM.
For “AGACAUGUCCGAGGAUAUCUGGAAACAUUUCCAAGAGAAGGCGGACAUGAGGAUCACCCAUGUCUCUCCUCAUCAAAUCCAAGU” the same measures were 10.7 nM and 90.9 nM.
For “UUUUAACAUGAGGAUCACCCAUGUGAGGAUAUCGAAAUUUAUAUUAAUAUUUUUAUUUCGAGAAGGCACAUUUU” the same measures were 144 nM and 166 nM.
On the same counts, the results for “AAAUACCUUGUGAUCAGCGUAACAUGAGGAUCACCCAUGUUGCAGGAUAUCGAACCCAGUCAGUACGAGAAGGGCAAUAGUGUU” are 7.16 nM and 11.6 nM.
On to “AAUUAUAGGUAGAAGGUACUGUAUUAUGUGUUGUAAGGAUAUACUAUAUUAUUAGUUCUCAAGUUACAUGAGGAUCACCCAUGU”, for which the “apparent Kd” value was 10.3 nM under setting [3] and 8.02 nM under setting [4].
For “GGACGUCACAUGAACAUGAGGAUCACCCAUGUAACUAGACAUGAGGAUAUGGUUCCUAAUUGGAACCAGAAGGCAUGGACGUCC” the same measures were 224 nM and 33 nM.
On to “GAUCCGUCUGUUAGGAUAUGCUUUGGGCUUCCGCAGUAGAAGGAACAUGAGGAUCACCCAUGUCCGAUGCCGUC”, for which the “apparent Kd” value is 33.4 nM under setting [1] and 43 nM under setting [2].
On the same counts, the results for “UAUAAUCGAGGAUAUACAUGAGGAUCACCCAUGUGUUGCCGCGUGACAUGAUCGUCAGGUAGAAGGCGAUUAUA” are 189 nM and 39.7 nM.
On the same counts, the results for “GAUACACAUGAGGAUCACCCAUGUGAGGAUAUGCGUACGUUGUCCGUAGGCGACGUGCGCAGAAGGCGCGAGGU” are 41.4 nM and 36.2 nM.
“GACAGCGACACAGGAUAUGUCAAUUUUACAUGAGGAUCACCCAUGUCCGAAGCAGAAGGGUGAUCGCGCGCAAACUAAGCCAUG”: the “apparent Kd” value came to 80.5 nM under setting [3] and 70.5 nM under setting [4].
On the same counts, the results for “ACCAGGGAUUCAGGAUAUAUUAGCCGAGGCCGCGUAGAAGGGAAAUCCUGACAUGAGGAUCACCCAUGUCGACCCGCCUUCCAA” are 43.3 nM and 41.9 nM.
Consider “UAUGUAUCCUCGGGAUCCACAUGAGGAUCACCCAUGUAGACUCAGGAUAUCCAAUGCGUUGACAGGGAGAAGGGAGUUCGCAUG”, for which the “apparent Kd” value is, setting by setting: under setting [1], 44.2 nM; under setting [2], 36.2 nM.
For “AGGGUAGUAGGAUAUACAUGAGGAUCACCCAUGUUUCCUUUACGUGACUGGUCCUAGUGUAGAAGGGCUAGCAC” the same measures were 15.8 nM and 14.8 nM.
For “AAAAUGUCAGGAUAUGCGAAGGCAUCUGACAGAUGAGGAUUGCAGAAGGGACAUGAGGAUCACCCAUGUAAAAA” the same measures were 40.3 nM and 47.5 nM.
For “AAGAAACAUGAGGAUCACCCAUGUGAGAAUAUGGGAGGAUAUACAAGGACGUAAGUCAAGGUAGAAGGCCUAAGAA”, the “apparent Kd” value reads like this: under setting [3], 171 nM; under setting [4], 29.7 nM.
On the same counts, the results for “CAUUCCAGGUAGAAGGGAUUACUACAUGAGGAUCACCCAUGUCGAUUGGUCAGGAUAUGCCUGUCACGACGCGUGAUGCUAAAA” are 382 nM and 187 nM.
Regarding “UGGUCAUGAUCAGGAUAUUAACAUGGGCUACAUUAAGAAGGGAUAGUGAGAUGCGAACGGAGCGACAUGAGGAUCACCCAUGUA”, the “apparent Kd” value under setting [3] came out at 39.2 nM and the “apparent Kd” value under setting [4] is 25.5 nM.
As to “GGUUAAUGCAAGGAUAUGCUAUUAUUUUAUUUUGCAGAAGGUGCAACAUGAGGAUCACCCAUGUUGGAGGGUUU”, the “apparent Kd” value is, setting by setting: under setting [1], 19.8 nM; under setting [2], 26.1 nM.
For “CCGCAAAUGCAGGAUAUCGUAUCGGAUACGAUACGAGAAGGGCAAACAUGAGGAUCACCCAUGUGUCCUAGCGG” the same measures were 15 nM and 26.6 nM.
On the same counts, the results for “UUGUUAUAUGUAGGAUAUGCAUAUUAUUAUUGUGCAGAAGGACAUGAGGAUCACCCAUGUAUAUUAUUAUUAUAUAUUAUAUAU” are 31.4 nM and 46 nM.
For the sequence “UCUAUAAGAAAAUAGACGAAGUGGCCAGAAGGUGAAUGCCACAUGAGGAUCACCCAUGUUUCGAUCAAGGAUAUGGUUUCUCAC”, the “apparent Kd” value was 383 nM under setting [3] and 99.1 nM under setting [4].
On the same counts, the results for “UUGGACGUCGUAGGAUAUGUAGGAUAUUCCUACAUGAGGAUCACCCAUGUUGACAUGGAAGAACGACAGAAGGACGAUGUCCAU” are 130 nM and 7.46 nM.
For “UAAAUAUUAAAAGGAUAUUCAUACCGGAAACGGACAUGAGGAUCACCCAUGUGGCGAAAGCCUUGGGAGAAGGUAUUAUAAAAU” the same measures were 333 nM and 248 nM.
Turning to “UUGGACAGCUAGAGCUGUUAAGUACAUGAGGAUCACCCAUGUCAGGAUAUCCUUCCGCAAUGCGAGGAGAAGGGACAGGGUCCC”, the “apparent Kd” value by setting is: under setting [1], 64.7 nM; under setting [2], 149 nM.
With “UGUAAGAUGCAGAAGGUGUUAGCUAGAGCUACGACAUGAGGAUCACCCAUGUACUAGAAACAGUACAAGGAUAUGCAUCUUACG”, the “apparent Kd” value came to 17.5 nM under setting [3] and 6.57 nM under setting [4].
As for “CCACCUCCUGAGGAUAUUGCAUCACCCGACUGAUAAGAAGGCAGAACAUGAGGAUCACCCAUGUGGGUACUCAC”, the “apparent Kd” value is, setting by setting: under setting [1], 84 nM; under setting [2], 87.1 nM.
On the same counts, the results for “GGAGAGGAAACAUGAGGAUCACCCAUGUGAGUGGUCCGAAUAUAGGAUAUCCACACGAGAAGUGUGGAGAAGGAUAACCUCUCC” are 73 nM and 90.2 nM.
Regarding “UGGUACUAGGGAGGAUAUGGGAAGAUACAUGAGGAUCACCCAUGUUCAAGAAUGCCGAGAGGCAACUAGAAGGCCCUAGUACCU”, the “apparent Kd” value is, setting by setting: under setting [3], 928 nM; under setting [4], 46.2 nM.

The term apparent Kd denotes the concentration giving half-maximal binding under the conditions of the assay.
